Active and inactive are the calls of the source. No cut-off for these calls is given here.
What was measured:
COLO 205 [1] = experiment: Growth inhibition of human COLO205 cells after 48 hrs by sulforhodamine B assay; format: functional; settings: COLO 205, 48 h
Procedure, shortened: (§1)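 Cells grown in DMEM with 10% FBS and 2 mM L-glutamine, plated at densities set by doubling time, and held 24 h before dosing. Exposure was 48 h to 0.1, 1, 10 and 100 µM in triplicate wells. Cells fixed with cold TCA (final 10%) 60 min at 4 °C and stained with 0.4% SRB 20 min. Bound dye eluted in 10 mM Tris base and read at 540 nm (690 nm reference). GI50 is the concentration giving 50% reduction in net protein gain versus control; values are the mean of three determinations.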

A549 = experiment: Growth inhibition of human A549 cells after 48 hrs by sulforhodamine B assay; format: functional; settings: A549, 48 h; procedure, shortened: as §1
COLO 205 [2] = experiment: Cytotoxicity against human COLO205 cells at 8 uM after 24 hrs by MTT assay; format: functional, cell-based
Procedure, shortened: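 Colo-205 cells plated at 10,000 per well, left overnight, then exposed 24 h at 2, 4 or 8 µM. MTT added for 2 h at 37 °C, formazan dissolved in extraction buffer, and optical density read at 570 nm against untreated cells.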

COLO 205 [3] = experiment: Cell cycle arrest in human COLO205 cells assessed as accumulation at G0 phase at 4 uM after 24 hrs by FACS analysis (reference value: 4.29%); format: functional
Procedure, shortened: (§2)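 Colo-205 cells seeded at […] per 60 mm dish and treated 24 h at 4 µM; TSA arm used TSA at 4 µM for 12 h. Cells trypsinised, fixed in ice-cold 70% ethanol 30 min at 4 °C, RNase 1 mg/mL 30 min at 37 °C, then propidium iodide/citrate/Triton stain. DNA content of 20,000 events read by flow cytometry; phase percentages from histograms.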

COLO 205 [4] = experiment: Cell cycle arrest in human COLO205 cells assessed as accumulation at S phase at 4 uM after 24 hrs by FACS analysis (reference value: 8.91%); format: functional; procedure, shortened: as §2
COLO 205 [5] = experiment: Cell cycle arrest in human COLO205 cells assessed as accumulation at G2/M phase at 4 uM after 24 hrs by FACS analysis (reference value: 25.92%); format: functional; procedure, shortened: as §2
COLO 205 [6] = experiment: Cell cycle arrest in human COLO205 cells assessed as accumulation at G1 phase at 4 uM after 24 hrs by FACS analysis in presence of HDAC inhibitor, trichostatin A (reference value: 70.57%); format: functional; procedure, shortened: as §2
[7] = target: DNA topoisomerase 2-alpha (Homo sapiens) (UniProt P11388); experiment: Inhibition of topoisomerase 2alpha in human in COLO205 cells assessed as induction of single-strand DNA breaks at 4 uM after 24 hrs by comet assay; format: cell-based; settings: COLO 205
Procedure, shortened: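 Colo-205 cells treated 24 h at 4 µM. Electrophoresis 20 min at 40 V in 0.5% TBE pH 8. Slides stained with SYBR green 30 min and imaged by fluorescence microscopy at 20×.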

[8] = target: DNA topoisomerase 2-beta (Homo sapiens) (UniProt Q02880); experiment: Inhibition of topoisomerase 2beta in human in COLO205 cells assessed as induction of double-strand DNA breaks at 4 uM after 24 hrs by gamma-H2AX staining-based Western blotting analysis; format: cell-based; settings: COLO 205
Procedure, shortened: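 Colo-205 cells treated 24 h at 4 µM. Double-strand breaks detected with anti-phospho-Ser139 H2AX antibody, both by immunofluorescence staining and by Western blot, with β-actin as loading control.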

COLO 205 [9] = experiment: Down regulation of topoisomerase 2beta in human COLO205 cells at 4 uM after 24 hrs by Western blotting analysis; format: functional, cell-based
Procedure, shortened: (§3)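 Colo-205 cells treated 24 h at 4 µM and lysed in ice-cold RIPA with protease inhibitors and NaF. Protein measured by Bradford; 50 µg per lane run on 12% SDS-PAGE and transferred to PVDF. Membrane blocked 2 h, primary antibody (topo-IIα/β, p21, p16, pro-caspase-3, NF-kB p65) overnight at 4 °C, HRP secondary 1:2000 for 1 h, chemiluminescence detection; β-actin as loading control. Reduced procaspase-3 taken as caspase-3 activation.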

COLO 205 [10] = experiment: Induction of apoptosis in human COLO205 cells assessed as increase in caspase 3 activation at 4 uM after 24 hrs by ELISA; format: functional, cell-based
COLO 205 [11] = experiment: Induction of apoptosis in human COLO205 cells assessed as up-regulation of p16 at 4 uM after 24 hrs by Western blotting analysis; format: functional, cell-based; procedure, shortened: as §3
[12] = target: DNA topoisomerase 2-beta (Mus musculus) (UniProt Q64511); experiment: Inhibition of topoisomerase 2beta in mouse embryonic fibroblasts after 1.5 hrs by comet assay; settings: concentration not given here
COLO 205 [13] = experiment: Down regulation of topoisomerase 2alpha in human COLO205 cells at 4 uM after 24 hrs by Western blotting analysis; format: functional, cell-based; procedure, shortened: as §3

Chain of DNA topoisomerase 2-alpha (Homo sapiens) (P11388 whole entry): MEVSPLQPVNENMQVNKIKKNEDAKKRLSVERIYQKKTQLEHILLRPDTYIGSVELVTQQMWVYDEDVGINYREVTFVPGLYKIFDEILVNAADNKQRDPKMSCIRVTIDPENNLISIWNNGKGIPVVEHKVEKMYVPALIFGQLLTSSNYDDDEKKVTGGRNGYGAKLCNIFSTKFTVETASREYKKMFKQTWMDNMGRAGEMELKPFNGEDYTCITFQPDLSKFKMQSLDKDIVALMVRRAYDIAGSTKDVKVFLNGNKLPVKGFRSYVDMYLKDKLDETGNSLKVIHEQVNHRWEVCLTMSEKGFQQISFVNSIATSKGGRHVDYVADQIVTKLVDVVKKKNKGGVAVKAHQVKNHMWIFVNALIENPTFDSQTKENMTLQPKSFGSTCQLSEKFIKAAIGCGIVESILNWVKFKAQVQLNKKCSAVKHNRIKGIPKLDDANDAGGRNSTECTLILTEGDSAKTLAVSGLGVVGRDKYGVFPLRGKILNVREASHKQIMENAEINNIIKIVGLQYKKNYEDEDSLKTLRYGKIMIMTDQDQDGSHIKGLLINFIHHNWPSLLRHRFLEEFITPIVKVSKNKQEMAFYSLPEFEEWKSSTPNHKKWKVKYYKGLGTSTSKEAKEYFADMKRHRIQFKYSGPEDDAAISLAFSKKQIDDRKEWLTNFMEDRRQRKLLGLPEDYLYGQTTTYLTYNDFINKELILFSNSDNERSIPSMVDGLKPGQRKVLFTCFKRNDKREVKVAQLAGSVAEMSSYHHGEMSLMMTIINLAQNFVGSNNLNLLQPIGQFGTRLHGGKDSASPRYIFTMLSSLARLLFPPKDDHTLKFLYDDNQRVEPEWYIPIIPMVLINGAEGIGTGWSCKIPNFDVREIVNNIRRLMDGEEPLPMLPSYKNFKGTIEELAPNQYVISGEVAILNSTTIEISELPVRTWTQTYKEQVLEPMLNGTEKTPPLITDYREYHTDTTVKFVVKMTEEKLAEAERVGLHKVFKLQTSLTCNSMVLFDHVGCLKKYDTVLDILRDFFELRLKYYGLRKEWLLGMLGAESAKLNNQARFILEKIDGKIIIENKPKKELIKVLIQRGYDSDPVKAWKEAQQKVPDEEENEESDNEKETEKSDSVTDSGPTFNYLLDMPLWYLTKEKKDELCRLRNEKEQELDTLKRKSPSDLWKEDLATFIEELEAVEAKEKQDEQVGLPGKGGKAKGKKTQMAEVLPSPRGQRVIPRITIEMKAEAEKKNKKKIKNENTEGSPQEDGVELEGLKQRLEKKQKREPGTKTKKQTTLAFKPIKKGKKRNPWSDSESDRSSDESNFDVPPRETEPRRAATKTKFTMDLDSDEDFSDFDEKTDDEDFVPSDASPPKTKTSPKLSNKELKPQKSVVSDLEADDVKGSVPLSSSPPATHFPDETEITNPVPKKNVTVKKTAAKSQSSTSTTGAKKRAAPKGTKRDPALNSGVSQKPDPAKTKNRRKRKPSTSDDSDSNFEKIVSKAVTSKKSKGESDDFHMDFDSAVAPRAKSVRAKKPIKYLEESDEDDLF
Chain of DNA topoisomerase 2-beta (Homo sapiens) (Q02880 whole entry): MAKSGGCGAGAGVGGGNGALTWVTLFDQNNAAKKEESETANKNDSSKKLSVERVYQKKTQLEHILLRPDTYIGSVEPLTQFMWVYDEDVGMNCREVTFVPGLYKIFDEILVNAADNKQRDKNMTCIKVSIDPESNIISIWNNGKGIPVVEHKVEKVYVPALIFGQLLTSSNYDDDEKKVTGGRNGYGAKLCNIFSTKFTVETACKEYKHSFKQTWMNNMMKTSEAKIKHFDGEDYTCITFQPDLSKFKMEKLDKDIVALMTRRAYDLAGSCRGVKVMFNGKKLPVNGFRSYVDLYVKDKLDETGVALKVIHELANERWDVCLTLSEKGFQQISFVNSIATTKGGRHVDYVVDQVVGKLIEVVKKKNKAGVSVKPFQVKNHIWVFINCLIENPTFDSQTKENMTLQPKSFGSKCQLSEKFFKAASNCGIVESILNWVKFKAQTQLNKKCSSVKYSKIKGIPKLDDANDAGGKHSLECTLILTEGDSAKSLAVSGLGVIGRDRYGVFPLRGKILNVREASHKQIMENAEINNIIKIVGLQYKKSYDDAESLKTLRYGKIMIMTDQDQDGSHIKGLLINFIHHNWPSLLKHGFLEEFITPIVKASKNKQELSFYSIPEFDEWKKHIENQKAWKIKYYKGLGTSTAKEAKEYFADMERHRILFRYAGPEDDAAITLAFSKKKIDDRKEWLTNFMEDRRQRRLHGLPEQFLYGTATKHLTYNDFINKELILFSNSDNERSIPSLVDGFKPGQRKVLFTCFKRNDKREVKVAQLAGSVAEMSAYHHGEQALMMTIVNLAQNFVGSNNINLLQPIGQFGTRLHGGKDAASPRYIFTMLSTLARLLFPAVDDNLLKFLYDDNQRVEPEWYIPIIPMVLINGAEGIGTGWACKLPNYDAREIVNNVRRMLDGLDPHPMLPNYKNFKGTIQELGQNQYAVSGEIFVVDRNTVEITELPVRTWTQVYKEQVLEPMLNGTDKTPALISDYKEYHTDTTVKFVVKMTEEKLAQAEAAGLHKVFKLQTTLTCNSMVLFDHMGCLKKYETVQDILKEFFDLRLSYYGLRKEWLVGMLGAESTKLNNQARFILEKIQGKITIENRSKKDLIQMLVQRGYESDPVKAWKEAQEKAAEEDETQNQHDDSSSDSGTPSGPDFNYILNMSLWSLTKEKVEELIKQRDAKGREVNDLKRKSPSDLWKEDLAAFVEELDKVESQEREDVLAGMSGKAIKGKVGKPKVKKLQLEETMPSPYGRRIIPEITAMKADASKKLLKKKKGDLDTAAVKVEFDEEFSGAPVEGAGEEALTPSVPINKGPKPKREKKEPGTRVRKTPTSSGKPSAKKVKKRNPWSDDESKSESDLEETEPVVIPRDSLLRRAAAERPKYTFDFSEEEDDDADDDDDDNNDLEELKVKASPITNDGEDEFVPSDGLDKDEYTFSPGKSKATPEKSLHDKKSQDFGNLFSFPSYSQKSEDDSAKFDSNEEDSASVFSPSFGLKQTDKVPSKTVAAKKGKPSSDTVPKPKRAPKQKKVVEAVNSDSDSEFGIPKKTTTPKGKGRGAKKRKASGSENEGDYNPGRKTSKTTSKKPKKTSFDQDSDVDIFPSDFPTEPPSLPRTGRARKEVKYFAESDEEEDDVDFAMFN
Chain of DNA topoisomerase 2-beta (Mus musculus) (Q64511 whole entry): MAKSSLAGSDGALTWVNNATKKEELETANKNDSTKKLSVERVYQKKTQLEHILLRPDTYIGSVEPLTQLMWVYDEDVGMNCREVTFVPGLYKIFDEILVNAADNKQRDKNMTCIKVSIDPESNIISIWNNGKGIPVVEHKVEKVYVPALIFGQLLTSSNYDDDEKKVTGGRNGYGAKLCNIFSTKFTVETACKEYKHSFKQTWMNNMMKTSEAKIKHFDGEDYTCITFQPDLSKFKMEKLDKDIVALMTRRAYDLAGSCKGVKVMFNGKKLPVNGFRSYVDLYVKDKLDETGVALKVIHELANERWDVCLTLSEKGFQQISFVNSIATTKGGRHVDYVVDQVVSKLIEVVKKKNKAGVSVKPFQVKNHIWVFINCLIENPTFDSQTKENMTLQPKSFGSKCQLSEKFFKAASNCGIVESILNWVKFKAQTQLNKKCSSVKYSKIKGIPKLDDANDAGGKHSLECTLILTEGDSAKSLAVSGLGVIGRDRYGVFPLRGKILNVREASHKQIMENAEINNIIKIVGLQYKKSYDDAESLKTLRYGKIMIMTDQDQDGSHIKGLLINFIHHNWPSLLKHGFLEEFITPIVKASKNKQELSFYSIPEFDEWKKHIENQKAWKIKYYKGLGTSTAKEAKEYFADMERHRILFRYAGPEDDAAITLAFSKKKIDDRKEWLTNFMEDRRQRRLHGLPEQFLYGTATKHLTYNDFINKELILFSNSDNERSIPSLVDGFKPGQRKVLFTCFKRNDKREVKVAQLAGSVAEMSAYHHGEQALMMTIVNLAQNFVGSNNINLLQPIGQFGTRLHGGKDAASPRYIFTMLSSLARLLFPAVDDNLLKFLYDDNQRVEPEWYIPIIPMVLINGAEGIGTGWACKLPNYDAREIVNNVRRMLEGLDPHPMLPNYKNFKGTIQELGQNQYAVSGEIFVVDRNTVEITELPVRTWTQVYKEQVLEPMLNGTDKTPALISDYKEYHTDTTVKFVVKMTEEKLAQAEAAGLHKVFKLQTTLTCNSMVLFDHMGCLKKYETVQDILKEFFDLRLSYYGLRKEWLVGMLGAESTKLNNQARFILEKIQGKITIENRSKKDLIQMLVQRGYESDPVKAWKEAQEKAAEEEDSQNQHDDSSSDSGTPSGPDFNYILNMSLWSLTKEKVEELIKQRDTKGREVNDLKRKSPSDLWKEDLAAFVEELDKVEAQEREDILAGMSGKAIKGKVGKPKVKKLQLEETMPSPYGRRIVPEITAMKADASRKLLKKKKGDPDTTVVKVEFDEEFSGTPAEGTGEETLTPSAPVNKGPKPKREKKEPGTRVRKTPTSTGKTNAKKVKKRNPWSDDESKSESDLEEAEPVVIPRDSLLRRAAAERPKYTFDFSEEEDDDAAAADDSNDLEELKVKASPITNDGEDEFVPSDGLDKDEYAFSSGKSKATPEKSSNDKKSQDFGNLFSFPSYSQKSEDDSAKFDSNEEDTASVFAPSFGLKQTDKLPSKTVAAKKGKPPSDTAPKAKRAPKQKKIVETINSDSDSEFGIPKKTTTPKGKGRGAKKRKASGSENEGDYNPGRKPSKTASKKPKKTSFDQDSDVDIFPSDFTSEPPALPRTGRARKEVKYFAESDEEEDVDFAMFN

SMILES	GI50 (COLO 205 [1]) [µM]	GI50 (A549) [µM]	Activity (COLO 205 [2])	Activity (COLO 205 [3]) [%]	Percentage of cells in S phase (COLO 205 [4]) [%]	Percentage of cells in G2/M phase (COLO 205 [5]) [%]	Activity (COLO 205 [6]) [%]	inhibition [7]	inhibition [8]	Activity (COLO 205 [9])	Activity (COLO 205 [10])	Activity (COLO 205 [11])	inhibition [12] [%]	Activity (COLO 205 [13])
COc1cc([C@@H]2c3cc4c(cc3[C@@H](O[C@@H]3O[C@@H]5CO[C@@H](C)O[C@H]5[C@H](O)[C@H]3O)[C@H]3COC(=O)[C@H]23)OCO4)cc(OC)c1O [ETOPOSIDE]	0.13	3.08	Active	5.95	6.97	74.27	21.74	Active	Active	Active	Active	Active	100	
COC(=O)c1sccc1S(=O)(=O)N[C@@H]1c2cc3c(cc2[C@@H](c2cc(OC)c(OC)c(OC)c2)[C@H]2C(=O)OC[C@@H]21)OCO3	0.04	0.15	Active	23.94	8.16	40.57	18.8	60%	50%		Active	Active		Active

— ChEMBL document CHEMBL1955829, “Synthesis and biological evaluation of 4β-sulphonamido and 4β-[(4'-sulphonamido)benzamide]podophyllotoxins as DNA topoisomerase-IIα and apoptosis inducing agents” (2012)
